Reference: ChEMBL document CHEMBL4680237, “In situ click chemistry-based rapid discovery of novel HIV-1 NNRTIs by exploiting the hydrophobic channel and tolerant regions of NNIBP” (Eur J Med Chem, 2020)

Columns and labels:
[1] = test system: Human immunodeficiency virus 1; test: Antiviral activity against HIV1 3B infected in human MT4 cells assessed as reduction in virus-induced cell death incubated for 5 days by MTT assay; type: functional, organism-based; details: Human immunodeficiency virus 1, 3B, MT4, 120 h
Summary of the method: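 MT-4 cells (6×10^5 cells/mL) infected with HIV-1 at 100-300 CCID50; serial 5-fold compound dilutions added at infection, triplicate wells. After 5 days, viability was read by MTT at 540 and 690 nm, using the median absorbance of three wells. EC50 is the concentration giving 50% protection against virus cytopathic effect.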

[2] = test system: Human immunodeficiency virus 1; test: Antiviral activity against HIV1 RES056 infected in human MT4 cells assessed as reduction in virus-induced cell death incubated for 5 days by MTT assay; type: functional, organism-based; details: Human immunodeficiency virus 1, RES056, MT4, 120 h
Summary of the method: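 MT-4 cells (6×10^5 cells/mL) infected with HIV-1 at 100-300 CCID50; serial 5-fold compound dilutions added at infection, triplicate wells. After 5 days, viability was read by MTT at 540 and 690 nm, using the median absorbance of three wells.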

[3] = Cytotoxicity against human MT4 cells assessed as reduction in cell viability after 5 days by MTT assay; type: cell-based; details: time 5 day
Summary of the method: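 Mock-infected MT-4 cells (6×10^5 cells/mL) were run in parallel with serial 5-fold compound dilutions in triplicate wells. After 5 days, viability was read by MTT (540/690 nm) as the median of three wells. CC50 is the concentration reducing OD540 of the mock-infected control by 50%.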

[4] = Selectivity index, ratio of CC50 for cytotoxicity against human MT4 cells to EC50 for antiviral activity against HIV1 3B infected in human MT4 cells; type: toxicity, cell-based; details: read-out: Ratio CC50/EC50
Summary of the method: (§1)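 SI computed as CC50 in mock-infected MT-4 cells divided by EC50 against the given HIV-1 strain, both from the 5-day MTT assay.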

[5] = Selectivity index, ratio of CC50 for cytotoxicity against human MT4 cells to EC50 for antiviral activity against HIV1 RES056 infected in human MT4 cells; type: toxicity, cell-based; details: read-out: Ratio CC50/EC50; summary of the method: as §1
[6] = biological target: Human immunodeficiency virus type 1 reverse transcriptase (Human immunodeficiency virus 1) (UniProt Q72547); test: Inhibition of HIV-1 reverse transcriptase assessed as reduction in biotin-dUTP incorporation in to cDNA chain at 0.267 uM in presence of DIG-dUTP, biotin-dUTP and dTTP measured after 1 hr by ELISA relative to control
Summary of the method: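 ELISA for HIV-1 RT: enzyme with reconstituted template, DIG-dUTP, biotin-dUTP and dTTP in buffer ± inhibitor, 1 h at 37°C. Product captured on streptavidin-coated plate 2 h at 37°C, then anti-DIG-POD 1 h at 37°C, ABTS substrate, OD405. % inhibition calculated from OD with/without inhibitor and without RT.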

SMILES	inhibition [6] [%]	EC50 [1] [µM]	EC50 [2] [µM]	CC50 at 120 h [3] [µM]	selectivity ratio [4]	selectivity ratio [5]
Cc1ccnc2c1NC(=O)c1cccnc1N2C1CC1 [NEVIRAPINE]	–	0.163	> 9.51	> 9.51	> 58	–
Cc1cc(C#N)cc(C)c1Oc1nc(NC2CCN(Cc3cn(Cc4ccc(C#N)cc4)nn3)CC2)nc2ccsc12	–	0.209	18.1	110	525	6
O=C1Nc2ccc(Cl)cc2[C@@](C#CC2CC2)(C(F)(F)F)O1 [EFAVIRENZ]	–	0.0047	–	> 6.38	–	–
Cc1cc(C#N)cc(C)c1Oc1nc(NCCc2cn(Cc3ccccc3Cl)nn2)nc2ccsc12	75.6	–	–	–	–	–
Cc1cc(C#N)cc(C)c1Oc1nc(NC2CCN(C(=O)c3cn(CC(=O)Nc4ccccc4)nn3)CC2)nc2ccsc12	80.2	–	–	–	–	–
Cc1cc(C#N)cc(C)c1Oc1nc(NCCc2cn(Cc3ccc(C(N)=O)cc3)nn2)nc2ccsc12	71.1	–	–	–	–	–
Cc1cc(C#N)cc(C)c1Oc1nc(NC2CCN(Cc3cn([C@H]4C[C@H](n5cc(C)c(=O)[nH]c5=O)O[C@@H]4CO)nn3)CC2)nc2ccsc12	57.1	0.0829	10.6	149	1800	14
Cc1cc(C#N)cc(C)c1Oc1nc(NC2CCN(Cc3ccc(S(N)(=O)=O)cc3)CC2)nc2ccsc12	44	–	0.0306	> 227	> 159000	> 7420
Cc1cccc(Cn2cc(CCNc3nc(Oc4c(C)cc(C#N)cc4C)c4sccc4n3)nn2)c1	91.8	–	–	–	–	–
Cc1cc(C#N)cc(C)c1Oc1nc(NC2CCN(C(=O)c3cn(CC(=O)N4CCOCC4)nn3)CC2)nc2ccsc12	71.8	–	–	–	–	–
Cc1cc(C#N)cc(C)c1Oc1nc(Nc2ccc(C#N)cc2)nc(N)c1Br [ETRAVIRINE]	32.7	0.0051	–	> 4.59	> 889	> 101
Cc1cc(C#N)cc(C)c1Oc1nc(NCCc2cn(Cc3ccccc3[N+](=O)[O-])nn2)nc2ccsc12	89.1	–	–	–	–	–
Cc1cc(C#N)cc(C)c1Oc1nc(NCCc2cn(CC(=O)N3CCOCC3)nn2)nc2ccsc12	86.7	–	–	–	–	–

Second part, led by results:

inhibition [6] [%]	SMILES	EC50 [1] [µM]	EC50 [2] [µM]	CC50 at 120 h [3] [µM]	selectivity ratio [4]	selectivity ratio [5]
70.8	Cc1cc(-c2cn(Cc3ccc(Cl)cc3)nn2)cc(C)c1Oc1nc(NC2CCN(Cc3ccc(S(N)(=O)=O)cc3)CC2)nc2ccsc12	0.0313	> 3.4	3.39	108	< 1
72.5	Cc1cc(-c2cn(CCc3ccsc3)nn2)cc(C)c1Oc1nc(NC2CCN(Cc3ccc(S(N)(=O)=O)cc3)CC2)nc2ccsc12	0.0211	6.19	11.7	552	1.88
42	Cc1cc(C#N)cc(C)c1Oc1nc(NC2CCN(Cc3cn(Cc4ccc(S(N)(=O)=O)cc4)nn3)CC2)nc2ccsc12	0.00535	0.67	20.7	3880	31
51.9	Cc1cc(C#N)cc(C)c1Oc1nc(NC2CCN(Cc3cn(Cc4ccccc4[N+](=O)[O-])nn3)CC2)nc2ccsc12	0.00612	1.17	7.66	1250	7
46.1	Cc1ccc(Cn2cc(CN3CCC(Nc4nc(Oc5c(C)cc(C#N)cc5C)c5sccc5n4)CC3)nn2)cc1	0.00726	> 4.72	4.72	650	< 1
44.8	Cc1ccccc1Cn1cc(CN2CCC(Nc3nc(Oc4c(C)cc(C#N)cc4C)c4sccc4n3)CC2)nn1	–	–	–	–	–
69.7	Cc1cc(C#N)cc(C)c1Oc1nc(NC2CCN(Cc3cn(CC(=O)N4CCOCC4)nn3)CC2)nc2ccsc12	0.00438	4.46	> 212	> 48500	> 48
74	Cc1cc(-c2cn(CC(=O)N3CCCC3)nn2)cc(C)c1Oc1nc(NC2CCN(Cc3ccc(S(N)(=O)=O)cc3)CC2)nc2ccsc12	0.0258	6.05	17.6	682	3
66.6	Cc1cc(C#N)cc(C)c1Oc1nc(NC2CCN(Cc3cn(Cc4ccc(C(N)=O)cc4)nn3)CC2)nc2ccsc12	0.00328	0.481	> 210	> 64100	> 437
60.1	Cc1cc(C#N)cc(C)c1Oc1nc(NC2CCN(Cc3cn(CC(=O)Nc4ccc(S(C)(=O)=O)cc4)nn3)CC2)nc2ccsc12	0.00666	1.99	19.8	2970	10
75.8	Cc1ccccc1Cn1cc(C(=O)N2CCC(Nc3nc(Oc4c(C)cc(C#N)cc4C)c4sccc4n3)CC2)nn1	–	–	–	–	–
50.3	Cc1cc(C#N)cc(C)c1Oc1nc(NC2CCN(Cc3cn(Cc4ccccc4C#N)nn3)CC2)nc2ccsc12	0.00664	2.91	16.2	2440	6
72.4	Cc1cc(C#N)cc(C)c1Oc1nc(NCCc2cn(Cc3ccc(S(N)(=O)=O)cc3)nn2)nc2ccsc12	–	–	–	–	–
